Activity calls are given as the source filed them. The calls are words filed in the database; no cut-off is given here.
Experiments:
[1] = molecular target: Ubiquitin-conjugating enzyme E2 N/Ubiquitin-conjugating enzyme E2 variant 1 (Homo sapiens) (UniProt Q13404+P61088); assay: Inhibition of Ubc13/Uev1A interaction (unknown origin); format: protein assay
Proteasome = assay: Inhibition of proteasome (unknown origin); format: subcellular; conditions: Homo sapiens
[2] = molecular target: Tumour suppressor p53/oncoprotein Mdm2 (Homo sapiens) (UniProt P04637+Q00987); assay: Inhibition of p53/Mdm2 interaction (unknown origin); format: protein assay
Chain of Tumour suppressor p53/oncoprotein Mdm2 (Homo sapiens) (P04637 whole entry, looked up): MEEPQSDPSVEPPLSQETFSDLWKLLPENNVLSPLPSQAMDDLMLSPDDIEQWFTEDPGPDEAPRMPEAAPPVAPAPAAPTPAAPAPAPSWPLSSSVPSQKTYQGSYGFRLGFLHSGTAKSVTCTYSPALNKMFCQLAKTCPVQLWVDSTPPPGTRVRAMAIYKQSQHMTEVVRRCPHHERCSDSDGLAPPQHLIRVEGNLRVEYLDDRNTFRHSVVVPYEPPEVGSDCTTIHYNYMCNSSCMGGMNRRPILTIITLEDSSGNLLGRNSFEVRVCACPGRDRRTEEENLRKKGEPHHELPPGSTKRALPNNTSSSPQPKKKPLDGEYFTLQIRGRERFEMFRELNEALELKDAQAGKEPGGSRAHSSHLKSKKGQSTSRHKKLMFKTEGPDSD
Chain of Tumour suppressor p53/oncoprotein Mdm2 (Homo sapiens) (Q00987 whole entry, looked up): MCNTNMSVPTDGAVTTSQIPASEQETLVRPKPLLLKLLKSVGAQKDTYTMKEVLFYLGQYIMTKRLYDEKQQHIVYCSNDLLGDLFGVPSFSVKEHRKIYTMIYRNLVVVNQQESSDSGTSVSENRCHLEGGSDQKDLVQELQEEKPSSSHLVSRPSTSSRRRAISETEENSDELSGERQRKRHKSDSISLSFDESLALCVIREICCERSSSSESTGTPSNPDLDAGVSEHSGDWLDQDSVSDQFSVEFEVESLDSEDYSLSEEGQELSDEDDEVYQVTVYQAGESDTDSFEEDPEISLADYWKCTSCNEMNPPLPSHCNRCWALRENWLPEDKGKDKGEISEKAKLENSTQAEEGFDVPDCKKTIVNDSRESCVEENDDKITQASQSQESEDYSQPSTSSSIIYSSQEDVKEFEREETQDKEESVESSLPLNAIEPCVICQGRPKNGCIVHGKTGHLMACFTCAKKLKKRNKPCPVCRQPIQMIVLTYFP

[3] = molecular target: Ubiquitin carboxyl-terminal hydrolase 7 (Homo sapiens) (UniProt Q93009); assay: Inhibition of USP7 (unknown origin)
Chain of Ubiquitin carboxyl-terminal hydrolase 7 (Homo sapiens) (Q93009 whole entry, looked up): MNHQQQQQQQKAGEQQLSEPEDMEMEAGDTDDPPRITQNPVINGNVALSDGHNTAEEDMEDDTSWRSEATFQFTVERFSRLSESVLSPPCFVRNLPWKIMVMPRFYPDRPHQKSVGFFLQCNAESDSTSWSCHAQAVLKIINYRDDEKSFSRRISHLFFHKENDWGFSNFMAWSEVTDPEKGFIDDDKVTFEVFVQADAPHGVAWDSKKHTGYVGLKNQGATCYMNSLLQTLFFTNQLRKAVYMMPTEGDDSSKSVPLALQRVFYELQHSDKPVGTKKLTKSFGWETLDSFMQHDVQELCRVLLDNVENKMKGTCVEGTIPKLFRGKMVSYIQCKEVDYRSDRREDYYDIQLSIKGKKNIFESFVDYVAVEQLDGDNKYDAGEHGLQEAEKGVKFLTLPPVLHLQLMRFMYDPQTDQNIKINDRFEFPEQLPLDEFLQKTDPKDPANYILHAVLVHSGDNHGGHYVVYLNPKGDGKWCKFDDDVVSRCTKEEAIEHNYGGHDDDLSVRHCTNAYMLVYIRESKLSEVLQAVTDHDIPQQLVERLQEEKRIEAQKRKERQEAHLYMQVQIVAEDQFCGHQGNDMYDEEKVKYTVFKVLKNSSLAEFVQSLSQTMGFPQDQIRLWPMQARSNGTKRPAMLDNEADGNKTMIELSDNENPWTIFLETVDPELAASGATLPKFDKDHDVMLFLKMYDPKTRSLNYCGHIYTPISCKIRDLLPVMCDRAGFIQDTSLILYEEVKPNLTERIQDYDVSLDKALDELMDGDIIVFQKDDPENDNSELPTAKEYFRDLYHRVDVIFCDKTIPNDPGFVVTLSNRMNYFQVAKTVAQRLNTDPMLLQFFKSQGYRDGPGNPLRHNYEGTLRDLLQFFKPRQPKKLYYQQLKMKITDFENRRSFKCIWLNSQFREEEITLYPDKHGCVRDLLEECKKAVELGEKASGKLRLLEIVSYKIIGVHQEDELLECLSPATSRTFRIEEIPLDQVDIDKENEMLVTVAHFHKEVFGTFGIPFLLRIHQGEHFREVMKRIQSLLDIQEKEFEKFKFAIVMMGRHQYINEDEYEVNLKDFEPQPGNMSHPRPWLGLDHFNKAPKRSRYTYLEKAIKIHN

Osteoclast = assay: Inhibition of RANKL-induced formation of multinuclear osteoclasts (unknown origin); format: functional, cell-based
HeLa [4] = assay: Cytotoxicity in human HeLa cells at 50 uM incubated for 3 days by MTT assay; format: functional, cell-based
How it was run: (§1)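 HeLa cells; daunorubicin run alongside as the positive control.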

Macrophage = assay: Inhibition of cholesterol ester accumulation in macrophages (unknown origin); format: functional, cell-based
[5] = molecular target: T1, Ubiquitin-like modifier-activating enzyme 1 (Homo sapiens) (UniProt P22314); assay: Inhibition of Ubiquitin/Ubiquitin-activating enzyme E1 (unknown origin)
T1 sequence (whole entry): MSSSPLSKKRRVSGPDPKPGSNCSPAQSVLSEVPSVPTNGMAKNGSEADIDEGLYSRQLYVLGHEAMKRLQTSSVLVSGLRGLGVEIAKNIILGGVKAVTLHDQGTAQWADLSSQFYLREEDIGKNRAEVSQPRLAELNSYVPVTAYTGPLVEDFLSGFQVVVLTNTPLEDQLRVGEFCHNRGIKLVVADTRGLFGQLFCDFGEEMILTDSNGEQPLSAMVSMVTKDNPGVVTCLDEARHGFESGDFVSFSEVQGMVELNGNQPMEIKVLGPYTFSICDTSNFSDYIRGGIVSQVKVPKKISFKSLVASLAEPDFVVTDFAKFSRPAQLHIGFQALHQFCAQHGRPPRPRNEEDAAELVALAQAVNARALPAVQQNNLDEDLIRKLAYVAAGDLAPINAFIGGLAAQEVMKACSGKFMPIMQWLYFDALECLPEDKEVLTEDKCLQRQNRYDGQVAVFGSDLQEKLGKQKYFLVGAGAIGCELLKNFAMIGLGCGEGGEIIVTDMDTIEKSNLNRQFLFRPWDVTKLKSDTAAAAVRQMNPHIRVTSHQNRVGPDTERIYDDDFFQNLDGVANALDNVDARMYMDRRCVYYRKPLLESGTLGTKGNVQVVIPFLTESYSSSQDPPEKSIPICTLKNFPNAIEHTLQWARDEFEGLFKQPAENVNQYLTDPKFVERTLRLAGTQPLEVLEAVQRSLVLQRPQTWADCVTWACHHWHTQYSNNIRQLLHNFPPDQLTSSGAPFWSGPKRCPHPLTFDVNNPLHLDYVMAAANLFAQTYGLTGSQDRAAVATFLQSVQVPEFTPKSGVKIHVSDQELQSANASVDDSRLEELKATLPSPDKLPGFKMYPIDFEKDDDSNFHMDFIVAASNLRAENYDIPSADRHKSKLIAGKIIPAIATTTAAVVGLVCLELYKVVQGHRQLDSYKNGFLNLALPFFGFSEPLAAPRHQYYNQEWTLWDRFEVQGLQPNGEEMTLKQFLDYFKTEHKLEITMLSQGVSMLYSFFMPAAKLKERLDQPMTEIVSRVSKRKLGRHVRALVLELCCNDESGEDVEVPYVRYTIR

HeLa [6] = assay: Cytotoxicity in human HeLa cells incubated for 3 days by MTT assay; format: functional, cell-based; conditions: 72 h; how it was run: as §1

| inhibition [1] | inhibition (Proteasome) | inhibition [2] | inhibition [3] | inhibition [5] | SMILES | inhibition (Osteoclast) | Activity (HeLa [4]) | inhibition (Macrophage) | IC50 (HeLa [6]) |
| --- | --- | --- | --- | --- | --- | --- | --- | --- | --- |
| inactive | inactive | inactive | inactive | inactive | C=C[C@@]1(C)CCC2=C(C(=O)O[C@]23CCCC(C)(C)[C@@H]3C(=O)O[C@@H]2O[C@H](CO)[C@@H](O)[C@H](O)[C@H]2O)[C@@H]1O | inactive | inactive | inactive |  |
| inactive | inactive | inactive | inactive | inactive | C=C[C@@]1(C)CCC2=C(C(=O)O[C@]23CCCC(C)(C)[C@@H]3C(=O)O)[C@@H]1O | inactive | inactive | inactive |  |
| inactive | inactive | inactive | inactive | inactive | C=C[C@]1(C)C=C2C(=O)O[C@@]34CCCC(C)(C)[C@@H]3C(=O)O[C@@]24CC1 | inactive |  | inactive | 4.5 µM |
| inactive | inactive | inactive | inactive | inactive | C=C[C@]1(C)CC2=C(O)C(=O)C3=C(CCCC3(C)C)C2=CC1=O | inactive | inactive | inactive |  |
| inactive | inactive | inactive | inactive | inactive | C=C[C@]1(C)C=C2[C@@H](O)[C@@]3(O)OC(=O)[C@@]4(CCCC(C)(C)[C@H]34)[C@@]2(O)CC1 | inactive | inactive | inactive |  |
